≈ marks a conversion by molar mass, not a printed value.
Assays:
E6SM [1] = assay: concentration required to inhibit HSV-1(KOS)-induced cytopathicity by 50% in E6SM cells; format: functional, cell-based; settings: Homo sapiens
Summary of the method: (§1)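 Assay measured inhibition of virus-induced cytopathicity in confluent E6SM, HeLa or Vero monolayers. Cells were inoculated with 100 CCID50 of virus for 1 h adsorption, then unbound virus was removed. Cultures were incubated with serial compound concentrations (400, 200, 100 … µg/mL). Cytopathicity was scored once virus control cultures reached complete CPE, and the 50% effective concentration was derived.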

E6SM [2] = assay: concentration required to inhibit VSV-induced cytopathicity by 50% in E6SM cells; format: functional, cell-based; settings: Homo sapiens; summary of the method: as §1
HeLa [3] = assay: concentration required to inhibit Coxsackie virus B4-induced cytopathicity by 50% in HeLa cells; format: functional, cell-based; settings: Homo sapiens; summary of the method: as §1
HeLa [4] = assay: concentration required to inhibit VSV-induced cytopathicity by 50% in HeLa cells; format: functional, cell-based; settings: Homo sapiens; summary of the method: as §1
E6SM [5] = assay: concentration required to inhibit HSV-1/TK (B2006) or VMW1837-induced cytopathicity by 50% in E6SM cells; format: functional, cell-based; settings: Homo sapiens; summary of the method: as §1
Vero [6] = assay: concentration required to inhibit Sindbis virus -induced cytopathicity by 50% in Vero cells; format: functional, cell-based; settings: Chlorocebus sabaeus; summary of the method: as §1
E6SM [7] = assay: concentration required to inhibit HSV-2(G)-induced cytopathicity by 50% in E6SM cells; format: functional, cell-based; settings: Homo sapiens; summary of the method: as §1
E6SM [8] = assay: Minimum inhibitory concentration (MIC) required to elicit a microscopically visible alteration of cell morphology in E6SM cells; format: functional; settings: Homo sapiens
Vero [9] = assay: Minimum inhibitory concentration (MIC) required to elicit a microscopically visible alteration of cell morphology in Vero cells; format: functional; settings: Chlorocebus sabaeus
Vero [10] = assay: concentration required to inhibit Coxsackie virus B4-induced cytopathicity by 50% in Vero cells; format: functional, cell-based; settings: Chlorocebus sabaeus; summary of the method: as §1
Vero [11] = assay: concentration required to inhibit Punta Toro virus-induced cytopathicity by 50% in Vero cells; format: functional, cell-based; settings: Chlorocebus sabaeus; summary of the method: as §1
E6SM [12] = assay: concentration required to inhibit vaccinia virus-induced cytopathicity by 50% in E6SM cells; format: functional, cell-based; settings: Homo sapiens; summary of the method: as §1
HeLa [13] = assay: Minimum inhibitory concentration (MIC) required to elicit a microscopically visible alteration of cell morphology in HeLa cells; format: functional; settings: Homo sapiens
Vero [14] = assay: concentration required to inhibit parainfluenza-3 virus-induced cytopathicity by 50% in Vero cells; format: functional, cell-based; settings: Chlorocebus sabaeus; summary of the method: as §1
Vero [15] = assay: concentration required to inhibit reovirus-1-induced cytopathicity by 50% in Vero cells; format: functional, cell-based; settings: Chlorocebus sabaeus; summary of the method: as §1
Vero [16] = assay: concentration required to inhibit reovirus-1 induced cytopathicity by 50% in Vero cells; format: functional, cell-based; settings: Chlorocebus sabaeus; summary of the method: as §1
Adenosylhomocysteinase [17] = biological target: T1, Adenosylhomocysteinase (Homo sapiens, UniProt P23526); assay: Inhibition of S-adenosyl-homocysteine hydrolase at 01 uM concentration was determined from enzyme activity remaining
Summary of the method: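 Recombinant human placental AdoHcy hydrolase (25 nM) was preincubated with 0–100 µM inhibitor in buffer A (50 mM potassium phosphate, pH 7.2, 1 mM EDTA) at 37 °C for 20 min. Remaining activity was assayed as AdoHcy formed from 1 mM Ado and 5 mM Hcy (5 min, 37 °C), then HClO4 quench and C18 HPLC. Results are given as % activity remaining.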
Target sequence in this assay (P23526 2-432 limits assumed): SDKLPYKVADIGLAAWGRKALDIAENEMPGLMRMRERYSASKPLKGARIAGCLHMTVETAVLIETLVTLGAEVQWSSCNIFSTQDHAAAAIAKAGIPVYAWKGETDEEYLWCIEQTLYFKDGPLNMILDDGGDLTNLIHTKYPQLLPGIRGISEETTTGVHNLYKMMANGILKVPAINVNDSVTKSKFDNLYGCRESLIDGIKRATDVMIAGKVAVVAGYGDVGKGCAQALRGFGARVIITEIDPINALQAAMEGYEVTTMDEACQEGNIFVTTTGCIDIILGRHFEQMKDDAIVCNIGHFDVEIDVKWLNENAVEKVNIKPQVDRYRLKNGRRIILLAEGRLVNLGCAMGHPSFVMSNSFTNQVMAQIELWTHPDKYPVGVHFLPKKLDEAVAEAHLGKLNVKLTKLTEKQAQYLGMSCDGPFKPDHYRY

Adenosylhomocysteinase [18] = biological target: T1, Adenosylhomocysteinase; assay: (§2) Enzyme-mediated release of Adenine(Ade) from the compound
Summary of the method: (§3)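 AdoHcy hydrolase (10 µM) was incubated with 100 µM compound in buffer A at 37 °C for 20 min. At each time point the reaction was stopped with 5 M HClO4 and adenine measured by HPLC. The peak identity was confirmed by co-injection with authentic adenine and by CI/NH3 mass spectrometry.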
Target sequence in this assay (P23526 2-432 limits assumed): as above

Adenosylhomocysteinase [19] = biological target: T1, Adenosylhomocysteinase; assay: Enzyme-mediated release of halide ions from the compound; format: functional
Summary of the method: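 Enzyme (10 µM) was incubated with 100 µM compound in buffer A at 37 °C for 20 min and the filtrate collected through a 3000 Mr cutoff device. Cl⁻ and Br⁻ were measured by anion-exchange HPLC with conductivity detection (1.5 mM p-hydroxybenzoic acid/2% methanol, pH 8.5). I⁻ was measured by C18 ion-pair HPLC at 260 nm. All ions were quantified against standard curves.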
Target sequence in this assay (P23526 2-432 limits assumed): as above

Adenosylhomocysteinase [20] = biological target: T1, Adenosylhomocysteinase; assay: Inhibition of S-adenosyl-homocysteine hydrolase at 100 uM concentration was determined from enzyme activity remaining; settings: values are per cent of control
Summary of the method: (§4)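 Recombinant human placental AdoHcy hydrolase was exposed to 100 µM inhibitor in buffer A (50 mM potassium phosphate, pH 7.2, 1 mM EDTA) at 37 °C for 20 min. Residual activity was measured in the synthetic direction with 1 mM Ado plus 5 mM Hcy for 5 min at 37 °C. The reaction was stopped with HClO4 and AdoHcy quantified by C18 reverse-phase HPLC.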
Target sequence in this assay (P23526 2-432 limits assumed): as above

Adenosylhomocysteinase [21] = biological target: T1, Adenosylhomocysteinase; assay: Inhibition of S-adenosyl-homocysteine hydrolase at 0.1 uM concentration was determined from enzyme activity remaining; values are per cent of control
Target sequence in this assay (P23526 2-432 limits assumed): as above

Adenosylhomocysteinase [22] = biological target: T1, Adenosylhomocysteinase; assay: Inhibition of S-adenosyl-homocysteine hydrolase at 10 uM concentration was determined from enzyme activity remaining; values are per cent of control
Target sequence in this assay (P23526 2-432 limits assumed): as above

Adenosylhomocysteinase [23] = biological target: T1, Adenosylhomocysteinase; assay: (§5) Kinetic constant calculated from the pseudo-first-order rate constant(k app) for S-adenosyl-homocysteine hydrolase inactivation
Summary of the method: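 Recombinant human placental AdoHcy hydrolase (25 nM) preincubated with 0–100 µM inhibitor in buffer A (50 mM potassium phosphate, pH 7.2, 1 mM EDTA) at 37 °C for 0–5 min. Residual activity then measured in the synthetic direction (Ado 1 mM, Hcy 5 mM, 37 °C, 5 min; AdoHcy by reverse-phase HPLC). k_app taken from log remaining activity vs time; k2 and Ki from Kitz–Wilson analysis.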
Target sequence in this assay (P23526 whole entry): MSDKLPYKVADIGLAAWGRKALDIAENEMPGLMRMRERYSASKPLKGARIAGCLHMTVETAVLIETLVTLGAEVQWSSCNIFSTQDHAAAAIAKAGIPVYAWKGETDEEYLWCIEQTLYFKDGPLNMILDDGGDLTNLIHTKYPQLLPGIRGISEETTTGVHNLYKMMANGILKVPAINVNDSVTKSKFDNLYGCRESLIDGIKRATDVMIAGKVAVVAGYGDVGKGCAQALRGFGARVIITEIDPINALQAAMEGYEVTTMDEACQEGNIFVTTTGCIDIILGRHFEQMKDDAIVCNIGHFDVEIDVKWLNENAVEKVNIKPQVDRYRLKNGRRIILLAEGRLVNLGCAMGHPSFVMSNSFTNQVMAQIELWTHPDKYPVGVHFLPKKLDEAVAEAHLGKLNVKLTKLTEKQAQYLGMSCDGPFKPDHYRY

Adenosylhomocysteinase [24] = biological target: T1, Adenosylhomocysteinase; assay: NADH content of the enzyme (percentage of total coenzyme) from the compound; format: functional
Summary of the method: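 AdoHcy hydrolase (10 µM) in buffer A was incubated with 100 µM compound at 37 °C for 20 min. Conversion of enzyme-bound NAD⁺ to NADH was followed by UV absorbance at 340 nm and quantified against a standard curve. Values are given as % of total coenzyme.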

Adenosylhomocysteinase [25] = biological target: T1, Adenosylhomocysteinase; assay: Effect on the S-adenosyl-homocysteine hydrolase activity; format: functional; summary of the method: as §4
Adenosylhomocysteinase [26] = biological target: T1, Adenosylhomocysteinase; assay: as §5; remark: listed apart in the source
Summary of the method: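 For time-dependent inactivation, enzyme (25 nM) was incubated with various inhibitor concentrations in buffer A at 37 °C for 0–5 min, then residual synthetic-direction activity was assayed by HPLC. k_app was taken from the log(remaining activity) versus time plot. k2 and Ki were derived from k_app and [I] by the Kitz–Wilson method.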

HeLa [27] = assay: concentration required to inhibit RSV-induced cytopathicity by 50% in HeLa cells; format: functional, cell-based; settings: Homo sapiens; summary of the method: as §1
Adenosylhomocysteinase [28] = biological target: T1, Adenosylhomocysteinase; assay: Inhibition of S-adenosyl-homocysteine hydrolase at 1 uM concentration was determined from enzyme activity remaining; values are per cent of control
Adenosylhomocysteinase [29] = biological target: T1, Adenosylhomocysteinase; assay: Inhibition of S-adenosyl-homocysteine hydrolase at 100 uM concentration was determined from S-adenosylhomocysteine hydrolase activity remaining; settings: values are per cent of control; summary of the method: as §4
Adenosylhomocysteinase [30] = biological target: T1, Adenosylhomocysteinase; assay: as §2; format: functional; summary of the method: as §3
Adenosylhomocysteinase [31] = biological target: T1, Adenosylhomocysteinase; assay: Inhibition of S-adenosyl-homocysteine hydrolase at 100 uM concentration; summary of the method: as §4

SMILES: NC(=O)c1ncn([C@@H]2O[C@H](CO)[C@@H](O)[C@H]2O)n1 [RIBAVIRIN]
- EC50 (E6SM [1]): 960 µM
- EC50 (E6SM [2]): 192 µM
- EC50 (HeLa [3]): 320 µM
- EC50 (HeLa [4]): 192 µM
- EC50 (E6SM [5]): 128 µM
- EC50 (Vero [6]): 64 µM
- EC50 (E6SM [7]): 960 µM
- MIC (E6SM [8]): > 1600 µM
- MIC (Vero [9]): > 1600 µM
- EC50 (Vero [10]): > 1600 µM
- EC50 (Vero [11]): 64 µM
- EC50 (E6SM [12]): 192 µM
- MIC (HeLa [13]): > 1600 µM
- EC50 (Vero [14]): 64 µM
- EC50 (Vero [15]): 64 µM

SMILES: NC1=NC(CCCO)N(CCCO)c2[nH]cnc21 (configuration not stated)
- EC50 (HeLa [3]): > 2000 µM
- EC50 (HeLa [4]): 400 µM
- EC50 (Vero [6]): > 2000 µM
- MIC (Vero [9]): > 1600 µM
- EC50 (Vero [10]): > 2000 µM
- EC50 (Vero [11]): > 2000 µM
- MIC (HeLa [13]): > 2000 µM
- EC50 (Vero [14]): 1200 µM
- EC50 (Vero [16]): 240 µM

SMILES: Nc1ncnc2c1ncn2C1O[C@H](C#CCl)[C@@H](O)[C@H]1O (some centres not stated)
- EC50 (E6SM [1]): > 140 µM
- EC50 (E6SM [2]): 70 µM
- inhibition (Adenosylhomocysteinase [17]): 64%
- Release (Adenosylhomocysteinase [18]): 18%
- EC50 (HeLa [3]): > 140 µM
- EC50 (HeLa [4]): > 140 µM
- EC50 (E6SM [5]): > 140 µM
- Release (Adenosylhomocysteinase [19]): 28%
- residual activity (Adenosylhomocysteinase [20]): 55%
- EC50 (Vero [6]): > 35 µM
- EC50 (E6SM [7]): > 140 µM
- residual activity (Adenosylhomocysteinase [21]): 89.3%
- residual activity (Adenosylhomocysteinase [22]): 58.9%
- MIC (E6SM [8]): > 340 µM
- Ki (Adenosylhomocysteinase [23]): 1.7 µM
- MIC (Vero [9]): > 140 µM
- EC50 (Vero [10]): > 35 µM
- Total coenzyme (Adenosylhomocysteinase [24]): 53%
- EC50 (Vero [11]): > 35 µM
- EC50 (E6SM [12]): 140 µM
- MIC (HeLa [13]): > 340 µM
- EC50 (Vero [14]): > 35 µM
- Activity (Adenosylhomocysteinase [25]): 47%
- k2 (Adenosylhomocysteinase [26]): 0.48 min⁻¹
- EC50 (Vero [15]): > 35 µM
- EC50 (HeLa [27]): > 140 µM

SMILES: Nc1ncnc2c1ncn2C1O[C@H](C#CBr)[C@@H](O)[C@H]1O (some centres not stated)
- EC50 (E6SM [1]): > 120 µM
- EC50 (E6SM [2]): 6 µM
- EC50 (HeLa [3]): > 300 µM
- EC50 (HeLa [4]): 45 µM
- EC50 (E6SM [5]): > 120 µM
- Release (Adenosylhomocysteinase [19]): 70%
- residual activity (Adenosylhomocysteinase [28]): 73.2%
- EC50 (Vero [6]): > 30 µM
- residual activity (Adenosylhomocysteinase [29]): 56%
- EC50 (E6SM [7]): > 120 µM
- residual activity (Adenosylhomocysteinase [21]): 91%
- residual activity (Adenosylhomocysteinase [22]): 62.9%
- MIC (E6SM [8]): > 300 µM
- Ki (Adenosylhomocysteinase [23]): 3.8 µM
- MIC (Vero [9]): > 120 µM
- EC50 (Vero [10]): > 30 µM
- Total coenzyme (Adenosylhomocysteinase [24]): 49%
- EC50 (Vero [11]): > 30 µM
- EC50 (E6SM [12]): 6 µM
- MIC (HeLa [13]): > 300 µM
- EC50 (Vero [14]): 6 µM
- Activity (Adenosylhomocysteinase [25]): 49%
- k2 (Adenosylhomocysteinase [26]): 0.49 min⁻¹
- EC50 (Vero [15]): 3 µM
- Release (Adenosylhomocysteinase [30]): 28%
- EC50 (HeLa [27]): 210 µM

SMILES: Nc1ncnc2c1ncn2C1O[C@H](C#CI)[C@@H](O)[C@H]1O (some centres not stated)
- EC50 (E6SM [1]): > 10 µM
- EC50 (E6SM [2]): 0.08 µM
- inhibition (Adenosylhomocysteinase [31]): < 2%
- EC50 (HeLa [3]): > 260 µM
- EC50 (HeLa [4]): 260 µM
- EC50 (E6SM [5]): > 10 µM
- Release (Adenosylhomocysteinase [19]): 0%
- residual activity (Adenosylhomocysteinase [28]): 44.6%
- EC50 (Vero [6]): > 104 µM
- EC50 (E6SM [7]): > 10 µM
- residual activity (Adenosylhomocysteinase [21]): 80%
- residual activity (Adenosylhomocysteinase [22]): 8.8%
- MIC (E6SM [8]): 26 µM (≈ 10.1 µg/mL)
- Ki (Adenosylhomocysteinase [23]): 1.1 µM
- MIC (Vero [9]): > 180 µM
- EC50 (Vero [10]): > 104 µM
- Total coenzyme (Adenosylhomocysteinase [24]): 96%
- EC50 (Vero [11]): > 104 µM
- EC50 (E6SM [12]): 0.26 µM
- MIC (HeLa [13]): > 1040 µM
- EC50 (Vero [14]): 2.6 µM
- Activity (Adenosylhomocysteinase [25]): 1.4%
- k2 (Adenosylhomocysteinase [26]): 0.095 min⁻¹
- EC50 (Vero [15]): > 0.78 µM
- Release (Adenosylhomocysteinase [30]): 5.7%
- EC50 (HeLa [27]): > 260 µM

Reference: ChEMBL document CHEMBL1131121, “Inactivation of S-adenosyl-L-homocysteine hydrolase and antiviral activity with 5',5',6',6'-tetradehydro-6'-deoxy-6'-halohomoadenosine analogues (4'-haloacetylene analogues derived from adenosine)” (J Med Chem, 1998)
